Laboratory results taken from ChEMBL document CHEMBL5724801, “EUbOPEN Chemogenomics Library - Multiplex” (2024).
Several values for one entry are separate records, joined by “and”; a condition that tells them apart may be missing. Equal values may be shown once.

Tested on: U2OS
Assay: Multiplex assay against U2OS
Type: toxicity, cell-based
Conditions: human
Procedure, shortened: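 Tubulin, mitochondrial-mass and membrane-permeability phenotypes are per cents of healthy-nucleus cells. Cells were gated by CellPathfinder machine learning into Hoechst high-intensity objects or normal cells, normal cells into healthy, pyknosed or fragmented nuclei, and pyknosed cells into mitotic or apoptotic. Before that, live cells stained at seeding with Hoechst33342, BioTracker Green Microtubule Cytoskeleton Dye, MitoTracker Red and Annexin V Alexa Fluor 680 were imaged on a CQ1 microscope at 37°C and 5% CO2 after compound addition.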

[1] = 12 h, 1 µM, compound concentration 1 uM
[2] = 12 h, 10 µM, compound concentration 10 uM
[3] = 24 h, 1 µM, compound concentration 1 uM
[4] = 24 h, 10 µM, compound concentration 10 uM
[5] = 48 h, 1 µM, compound concentration 1 uM
[6] = 48 h, 10 µM, compound concentration 10 uM

C=C(C)[C@H]1CN[C@H](C(=O)O)[C@H]1CC(=O)O [KAINIC ACID]
Population Apoptotic (%) [1]: 30.91% and 58.82% | Population Fragmented Nuclei (%) [1]: 1.23% and 1.12% | Population Healthy Nuclei (%) [1]: 87.5% and 89.39% | Population Hoechst High Intensity Objects (%) [1]: 0% | Population Membrane Permeable-Phenotype (%) [1]: 1.41% and 1.88% | Population Mitochondria Different-Phenotype (%) [1]: 0.23% and 4.38% | Population Mitotic Cells (%) [1]: 69.09% and 41.18% | Population Normal (%) [1]: 100% | Population Pyknosed Nuclei (%) [1]: 11.27% and 9.5% | Population Tubulin-Different-Phenotype (%) [1]: 0.7% and 0.62% | Total Cell Count [1]: 488 and 179 | Population Apoptotic (%) [2]: 57.14% and 30.77% | Population Fragmented Nuclei (%) [2]: 0.95% and 4.3% | Population Healthy Nuclei (%) [2]: 89.13% and 81.72% | Population Hoechst High Intensity Objects (%) [2]: 0% | Population Membrane Permeable-Phenotype (%) [2]: 0.27% and 3.29% | Population Mitochondria Different-Phenotype (%) [2]: 0.27% and 4.61% | Population Mitotic Cells (%) [2]: 42.86% and 69.23% | Population Normal (%) [2]: 100% | Population Pyknosed Nuclei (%) [2]: 9.93% and 13.98% | Population Tubulin-Different-Phenotype (%) [2]: 0.53% and 0% | Total Cell Count [2]: 423 and 186 | Population Apoptotic (%) [3]: 37.88% and 41.38% | Population Fragmented Nuclei (%) [3]: 1.93% and 1.32% | Population Healthy Nuclei (%) [3]: 88.3% and 85.96% | Population Hoechst High Intensity Objects (%) [3]: 0% | Population Membrane Permeable-Phenotype (%) [3]: 0.84% and 3.06% | Population Mitochondria Different-Phenotype (%) [3]: 0.17% and 5.61% | Population Mitotic Cells (%) [3]: 62.12% and 58.62% | Population Normal (%) [3]: 100% | Population Pyknosed Nuclei (%) [3]: 9.78% and 12.72% | Population Tubulin-Different-Phenotype (%) [3]: 0.5% and 0.51% | Total Cell Count [3]: 675 and 228 | Population Apoptotic (%) [4]: 43.86% and 44.44% | Population Fragmented Nuclei (%) [4]: 0.5% and 1.63% | Population Healthy Nuclei (%) [4]: 90.02% and 91.02% | Population Hoechst High Intensity Objects (%) [4]: 0% | Population Membrane Permeable-Phenotype (%) [4]: 0.37% and 1.79% | Population Mitochondria Different-Phenotype (%) [4]: 0% and 2.69% | Population Mitotic Cells (%) [4]: 56.14% and 55.56% | Population Normal (%) [4]: 100% | Population Pyknosed Nuclei (%) [4]: 9.48% and 7.35% | Population Tubulin-Different-Phenotype (%) [4]: 0.92% and 0.9% | Total Cell Count [4]: 601 and 245 | Population Apoptotic (%) [5]: 36.05% and 33.33% | Population Fragmented Nuclei (%) [5]: 2.72% and 1.63% | Population Healthy Nuclei (%) [5]: 90.38% and 86.14% | Population Hoechst High Intensity Objects (%) [5]: 0% | Population Membrane Permeable-Phenotype (%) [5]: 0.98% and 1.89% | Population Mitochondria Different-Phenotype (%) [5]: 0.44% and 1.89% | Population Mitotic Cells (%) [5]: 63.95% and 66.67% | Population Normal (%) [5]: 100% | Population Pyknosed Nuclei (%) [5]: 6.89% and 12.23% | Population Tubulin-Different-Phenotype (%) [5]: 0.62% and 0.95% | Population Apoptotic (%) [6]: 44.57% and 57.89% | Population Fragmented Nuclei (%) [6]: 3.7% and 0.47% | Population Healthy Nuclei (%) [6]: 88.18% and 90.59% | Population Hoechst High Intensity Objects (%) [6]: 0% | Population Membrane Permeable-Phenotype (%) [6]: 0.8% and 2.08% | Population Mitochondria Different-Phenotype (%) [6]: 0.2% and 2.08% | Population Mitotic Cells (%) [6]: 55.43% and 42.11% | Population Normal (%) [6]: 100% | Population Pyknosed Nuclei (%) [6]: 8.11% and 8.94% | Population Tubulin-Different-Phenotype (%) [6]: 0.7% and 1.3% | Total Cell Count [6]: 1134 and 425

Cc1ccc(C(C)(O)c2nc3ccccc3s2)c(C)c1 (stereo not given)
Population Apoptotic (%) [1]: 86% and 100% | Population Fragmented Nuclei (%) [1]: 19% and 17% | Population Healthy Nuclei (%) [1]: 70% and 78% | Population Hoechst High Intensity Objects (%) [1]: 3% and 0% | Population Membrane Permeable-Phenotype (%) [1]: 4% and 9% | Population Mitochondria Different-Phenotype (%) [1]: 1% and 4% | Population Mitotic Cells (%) [1]: 13% and 0% | Population Normal (%) [1]: 96% and 99% | Population Pyknosed Nuclei (%) [1]: 9% and 3% | Population Tubulin-Different-Phenotype (%) [1]: 2% and 5% | Total Cell Count [1]: 249 and 141 | Population Apoptotic (%) [2]: 100% and 66% | Population Fragmented Nuclei (%) [2]: 25% and 18% | Population Healthy Nuclei (%) [2]: 67% and 77% | Population Hoechst High Intensity Objects (%) [2]: 2% and 4% | Population Membrane Permeable-Phenotype (%) [2]: 9% and 3% | Population Mitochondria Different-Phenotype (%) [2]: 3% and 1% | Population Normal (%) [2]: 97% and 95% | Population Pyknosed Nuclei (%) [2]: 6% and 3% | Population Tubulin-Different-Phenotype (%) [2]: 3% and 1% | Total Cell Count [2]: 234 and 89 | Population Apoptotic (%) [3]: 92% and 90% | Population Fragmented Nuclei (%) [3]: 22% and 13% | Population Healthy Nuclei (%) [3]: 69% and 80% | Population Hoechst High Intensity Objects (%) [3]: 1% and 0% | Population Membrane Permeable-Phenotype (%) [3]: 4% and 6% | Population Mitochondria Different-Phenotype (%) [3]: 0% and 3% | Population Mitotic Cells (%) [3]: 7% and 10% | Population Normal (%) [3]: 98% and 99% | Population Pyknosed Nuclei (%) [3]: 8% and 6% | Population Tubulin-Different-Phenotype (%) [3]: 3% and 4% | Total Cell Count [3]: 327 and 159 | Population Apoptotic (%) [4]: 88% and 75% | Population Fragmented Nuclei (%) [4]: 22% and 16% | Population Healthy Nuclei (%) [4]: 71% and 75% | Population Hoechst High Intensity Objects (%) [4]: 1% and 4% | Population Membrane Permeable-Phenotype (%) [4]: 5% and 3% | Population Mitochondria Different-Phenotype (%) [4]: 3% and 1% | Population Mitotic Cells (%) [4]: 11% and 25% | Population Normal (%) [4]: 98% and 95% | Population Pyknosed Nuclei (%) [4]: 6% and 7% | Population Tubulin-Different-Phenotype (%) [4]: 3% | Total Cell Count [4]: 272 and 113 | Population Apoptotic (%) [5]: 88% and 94% | Population Fragmented Nuclei (%) [5]: 16% and 15% | Population Healthy Nuclei (%) [5]: 74% and 76% | Population Hoechst High Intensity Objects (%) [5]: 2% and 3% | Population Membrane Permeable-Phenotype (%) [5]: 5% and 6% | Population Mitochondria Different-Phenotype (%) [5]: 2% and 3% | Population Mitotic Cells (%) [5]: 11% and 5% | Population Normal (%) [5]: 97% and 96% | Population Pyknosed Nuclei (%) [5]: 9% and 8% | Population Tubulin-Different-Phenotype (%) [5]: 2% and 5% | Total Cell Count [5]: 442 and 215 | Population Apoptotic (%) [6]: 96% and 85% | Population Fragmented Nuclei (%) [6]: 23% and 11% | Population Healthy Nuclei (%) [6]: 69% and 83% | Population Hoechst High Intensity Objects (%) [6]: 2% and 5% | Population Membrane Permeable-Phenotype (%) [6]: 6% and 5% | Population Mitochondria Different-Phenotype (%) [6]: 1% | Population Normal (%) [6]: 97% and 94% | Population Pyknosed Nuclei (%) [6]: 7% and 5% | Population Tubulin-Different-Phenotype (%) [6]: 4% | Total Cell Count [6]: 365 and 147

O=C(NCCNCC(O)COc1ccc(O)cc1)N1CCOCC1.O=C(NCCNCC(O)COc1ccc(O)cc1)N1CCOCC1.O=C(O)/C=C/C(=O)O (stereo not given) [XAMOTEROL FUMARATE]
Population Apoptotic (%) [1]: 71% and 83% | Population Fragmented Nuclei (%) [1]: 27% and 19% | Population Healthy Nuclei (%) [1]: 66% and 68% | Population Hoechst High Intensity Objects (%) [1]: 2% and 3% | Population Membrane Permeable-Phenotype (%) [1]: 6% and 13% | Population Mitochondria Different-Phenotype (%) [1]: 1% | Population Mitotic Cells (%) [1]: 28% and 16% | Population Normal (%) [1]: 97% and 96% | Population Pyknosed Nuclei (%) [1]: 5% and 11% | Population Tubulin-Different-Phenotype (%) [1]: 2% and 5% | Total Cell Count [1]: 265 and 110 | Population Apoptotic (%) [2]: 92% and 100% | Population Fragmented Nuclei (%) [2]: 28% and 15% | Population Healthy Nuclei (%) [2]: 60% and 73% | Population Hoechst High Intensity Objects (%) [2]: 0% and 4% | Population Membrane Permeable-Phenotype (%) [2]: 6% and 4% | Population Mitochondria Different-Phenotype (%) [2]: 2% and 3% | Population Mitotic Cells (%) [2]: 7% and 0% | Population Normal (%) [2]: 99% and 95% | Population Pyknosed Nuclei (%) [2]: 11% | Population Tubulin-Different-Phenotype (%) [2]: 4% and 7% | Total Cell Count [2]: 239 and 118 | Population Apoptotic (%) [3]: 85% and 80% | Population Fragmented Nuclei (%) [3]: 24% and 18% | Population Healthy Nuclei (%) [3]: 68% and 69% | Population Hoechst High Intensity Objects (%) [3]: 0% and 1% | Population Membrane Permeable-Phenotype (%) [3]: 5% and 10% | Population Mitochondria Different-Phenotype (%) [3]: 0% and 4% | Population Mitotic Cells (%) [3]: 15% and 20% | Population Normal (%) [3]: 99% and 98% | Population Pyknosed Nuclei (%) [3]: 6% and 11% | Population Tubulin-Different-Phenotype (%) [3]: 1% and 5% | Total Cell Count [3]: 312 and 129 | Population Apoptotic (%) [4]: 89% and 78% | Population Fragmented Nuclei (%) [4]: 22% and 16% | Population Healthy Nuclei (%) [4]: 66% and 70% | Population Hoechst High Intensity Objects (%) [4]: 1% | Population Membrane Permeable-Phenotype (%) [4]: 6% | Population Mitochondria Different-Phenotype (%) [4]: 2% | Population Mitotic Cells (%) [4]: 10% and 21% | Population Normal (%) [4]: 98% | Population Pyknosed Nuclei (%) [4]: 10% and 12% | Population Tubulin-Different-Phenotype (%) [4]: 2% and 6% | Total Cell Count [4]: 270 and 152 | Population Apoptotic (%) [5]: 90% and 91% | Population Fragmented Nuclei (%) [5]: 18% and 23% | Population Healthy Nuclei (%) [5]: 75% and 62% | Population Hoechst High Intensity Objects (%) [5]: 1% and 2% | Population Membrane Permeable-Phenotype (%) [5]: 4% and 6% | Population Mitochondria Different-Phenotype (%) [5]: 2% and 3% | Population Mitotic Cells (%) [5]: 9% and 8% | Population Normal (%) [5]: 98% and 97% | Population Pyknosed Nuclei (%) [5]: 6% and 13% | Population Tubulin-Different-Phenotype (%) [5]: 2% and 4% | Total Cell Count [5]: 472 and 171 | Population Apoptotic (%) [6]: 89% and 94% | Population Fragmented Nuclei (%) [6]: 18% and 17% | Population Healthy Nuclei (%) [6]: 68% and 73% | Population Hoechst High Intensity Objects (%) [6]: 1% and 2% | Population Membrane Permeable-Phenotype (%) [6]: 2% and 4% | Population Mitochondria Different-Phenotype (%) [6]: 1% and 4% | Population Mitotic Cells (%) [6]: 10% and 5% | Population Normal (%) [6]: 98% and 97% | Population Pyknosed Nuclei (%) [6]: 12% and 9% | Population Tubulin-Different-Phenotype (%) [6]: 2% and 6% | Total Cell Count [6]: 392 and 206
